Reference: ChEMBL document CHEMBL5058577, “EUbOPEN Chemogenomics Library 2 (Multiplex)” (2022)

System: HEK-293T
Assay: Multiplex assay against HEK293T
Type: toxicity, cell-based
Conditions: human
Summary of the method: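 On a CQ1 microscope at 37°C and 5% CO2, live cells were imaged after compound addition. They had been stained at seeding with Hoechst33342, BioTracker Green Microtubule Cytoskeleton Dye, MitoTracker Red and Annexin V Alexa Fluor 680. CellPathfinder machine-learning gating assigned cells to Hoechst high-intensity objects or normal cells, normal cells to healthy, pyknosed or fragmented nuclei, and pyknosed cells to mitotic or apoptotic. Tubulin, mitochondrial-mass and membrane-permeability phenotypes are per cents of healthy-nucleus cells.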

[1] = 12 h, 1 µM, compound concentration 1 uM, replicate 1
[2] = 12 h, 1 µM, compound concentration 1 uM, replicate 2
[3] = 12 h, 10 µM, compound concentration 10 uM, replicate 1
[4] = 12 h, 10 µM, compound concentration 10 uM, replicate 2
[5] = 24 h, 1 µM, compound concentration 1 uM, replicate 1
[6] = 24 h, 1 µM, compound concentration 1 uM, replicate 2
[7] = 24 h, 10 µM, compound concentration 10 uM, replicate 1
[8] = 24 h, 10 µM, compound concentration 10 uM, replicate 2
[9] = 48 h, 1 µM, compound concentration 1 uM, replicate 1
[10] = 48 h, 1 µM, compound concentration 1 uM, replicate 2
[11] = 48 h, 10 µM, compound concentration 10 uM, replicate 1
[12] = 48 h, 10 µM, compound concentration 10 uM, replicate 2

Which results are given for `Cc1ccc(/C(=C\CN2CCCC2)c2ccccn2)cc1` [TRIPROLIDINE]?
Population Apoptotic (%) [1]: 34%; Population Fragmented Nuclei (%) [1]: 6%; Population Healthy Nuclei (%) [1]: 83%; Population Hoechst High Intensity Objects (%) [1]: 7%; Population Membrane Permeable-Phenotype (%) [1]: 0%; Population Mitochondria Different-Phenotype (%) [1]: 45%; Population Mitotic Cells (%) [1]: 65%; Population Normal (%) [1]: 92%; Population Pyknosed Nuclei (%) [1]: 9%; Population Tubulin-Different-Phenotype (%) [1]: 24%; Total Cell Count [1]: 424; Population Apoptotic (%) [2]: 50%; Population Fragmented Nuclei (%) [2]: 3%; Population Healthy Nuclei (%) [2]: 84%; Population Hoechst High Intensity Objects (%) [2]: 5%; Population Mitochondria Different-Phenotype (%) [2]: 55%; Population Mitotic Cells (%) [2]: 50%; Population Normal (%) [2]: 94%; Population Pyknosed Nuclei (%) [2]: 11%; Population Tubulin-Different-Phenotype (%) [2]: 17%; Total Cell Count [2]: 446; Population Apoptotic (%) [3]: 44%; Population Fragmented Nuclei (%) [3]: 10%; Population Healthy Nuclei (%) [3]: 72%; Population Hoechst High Intensity Objects (%) [3]: 15%; Population Membrane Permeable-Phenotype (%) [3]: 0%; Population Mitochondria Different-Phenotype (%) [3]: 67%; Population Mitotic Cells (%) [3]: 56%; Population Normal (%) [3]: 84%; Population Pyknosed Nuclei (%) [3]: 16%; Population Tubulin-Different-Phenotype (%) [3]: 53%; Total Cell Count [3]: 368; Population Fragmented Nuclei (%) [4]: 6%; Population Healthy Nuclei (%) [4]: 77%; Population Hoechst High Intensity Objects (%) [4]: 8%; Population Mitochondria Different-Phenotype (%) [4]: 74%; Population Normal (%) [4]: 91%; Population Pyknosed Nuclei (%) [4]: 15%; Population Tubulin-Different-Phenotype (%) [4]: 45%; Total Cell Count [4]: 344; Population Apoptotic (%) [5]: 30%; Population Fragmented Nuclei (%) [5]: 10%; Population Healthy Nuclei (%) [5]: 78%; Population Hoechst High Intensity Objects (%) [5]: 3%; Population Membrane Permeable-Phenotype (%) [5]: 0%; Population Mitochondria Different-Phenotype (%) [5]: 27%; Population Mitotic Cells (%) [5]: 70%; Population Normal (%) [5]: 96%; Population Pyknosed Nuclei (%) [5]: 10%; Population Tubulin-Different-Phenotype (%) [5]: 18%; Total Cell Count [5]: 574; Population Fragmented Nuclei (%) [6]: 9%; Population Healthy Nuclei (%) [6]: 82%; Population Hoechst High Intensity Objects (%) [6]: 7%; Population Mitochondria Different-Phenotype (%) [6]: 34%; Population Mitotic Cells (%) [6]: 69%; Population Normal (%) [6]: 92%; Population Pyknosed Nuclei (%) [6]: 7%; Population Tubulin-Different-Phenotype (%) [6]: 9%; Total Cell Count [6]: 541; Population Apoptotic (%) [7]: 36%; Population Fragmented Nuclei (%) [7]: 8%; Population Healthy Nuclei (%) [7]: 78%; Population Hoechst High Intensity Objects (%) [7]: 9%; Population Membrane Permeable-Phenotype (%) [7]: 0%; Population Mitochondria Different-Phenotype (%) [7]: 55%; Population Mitotic Cells (%) [7]: 63%; Population Normal (%) [7]: 90%; Population Pyknosed Nuclei (%) [7]: 13%; Population Tubulin-Different-Phenotype (%) [7]: 43%; Total Cell Count [7]: 490; Population Apoptotic (%) [8]: 27%; Population Fragmented Nuclei (%) [8]: 9%; Population Healthy Nuclei (%) [8]: 80%; Population Hoechst High Intensity Objects (%) [8]: 4%; Population Mitochondria Different-Phenotype (%) [8]: 54%; Population Mitotic Cells (%) [8]: 72%; Population Normal (%) [8]: 95%; Population Pyknosed Nuclei (%) [8]: 10%; Population Tubulin-Different-Phenotype (%) [8]: 26%; Total Cell Count [8]: 464; Population Apoptotic (%) [9]: 16%; Population Fragmented Nuclei (%) [9]: 14%; Population Healthy Nuclei (%) [9]: 79%; Population Hoechst High Intensity Objects (%) [9]: 1%; Population Membrane Permeable-Phenotype (%) [9]: 2%; Population Mitochondria Different-Phenotype (%) [9]: 17%; Population Mitotic Cells (%) [9]: 83%; Population Normal (%) [9]: 98%; Population Pyknosed Nuclei (%) [9]: 6%; Population Tubulin-Different-Phenotype (%) [9]: 11%; Total Cell Count [9]: 950; Population Apoptotic (%) [10]: 37%; Population Fragmented Nuclei (%) [10]: 10%; Population Healthy Nuclei (%) [10]: 84%; Population Hoechst High Intensity Objects (%) [10]: 3%; Population Membrane Permeable-Phenotype (%) [10]: 1%; Population Mitochondria Different-Phenotype (%) [10]: 13%; Population Mitotic Cells (%) [10]: 62%; Population Normal (%) [10]: 96%; Population Pyknosed Nuclei (%) [10]: 4%; Population Tubulin-Different-Phenotype (%) [10]: 6%; Total Cell Count [10]: 837; Population Apoptotic (%) [11]: 43%; Population Fragmented Nuclei (%) [11]: 16%; Population Healthy Nuclei (%) [11]: 74%; Population Hoechst High Intensity Objects (%) [11]: 6%; Population Membrane Permeable-Phenotype (%) [11]: 0%; Population Mitochondria Different-Phenotype (%) [11]: 46%; Population Mitotic Cells (%) [11]: 56%; Population Normal (%) [11]: 93%; Population Pyknosed Nuclei (%) [11]: 9%; Population Tubulin-Different-Phenotype (%) [11]: 29%; Total Cell Count [11]: 674; Population Apoptotic (%) [12]: 33%; Population Fragmented Nuclei (%) [12]: 13%; Population Healthy Nuclei (%) [12]: 78%; Population Hoechst High Intensity Objects (%) [12]: 4%; Population Membrane Permeable-Phenotype (%) [12]: 1%; Population Mitochondria Different-Phenotype (%) [12]: 43%; Population Mitotic Cells (%) [12]: 66%; Population Normal (%) [12]: 95%; Population Pyknosed Nuclei (%) [12]: 7%; Population Tubulin-Different-Phenotype (%) [12]: 25%; Total Cell Count [12]: 644
